According to PMC6910256 (Journal of photochemistry and photobiology. A, Chemistry, 2019):
Where two headings read alike, the source gives them in different places.

Assays:
DUSP5 PD [1] = biological target: T1, DUSP5 PD (Homo sapiens, UniProt Q16690); experiment: Spectral analysis of other xanthene dyes binding to DUSP5 PD protein; details: 4 μM compound, 4 μM protein
T1 sequence (Q16690 178-319 limits assumed): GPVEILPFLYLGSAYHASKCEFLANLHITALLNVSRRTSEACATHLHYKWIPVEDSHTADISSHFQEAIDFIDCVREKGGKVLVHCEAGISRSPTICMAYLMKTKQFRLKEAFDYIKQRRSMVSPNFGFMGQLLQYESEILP
In short: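 Each test compound at 4 μM in assay buffer, without or with 1 mM DTT, in 2 mL quartz cuvettes. Absorbance was scanned at 1 nm intervals from 400 to 600 nm. DUSP5 PD was then added to a final 4 μM and the sample rescanned. Blanks were buffer with or without DTT, plus buffer with 4 μM protein. Spectra without protein were subtracted from spectra with protein to give difference spectra.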

DUSP5 PD [2] = biological target: T1, DUSP5 PD; experiment: Reaction progress curve analysis of irreversible DUSP5 PD inactivation; format: biochemical
DUSP5 PD [3] = biological target: T1, DUSP5 PD; experiment: Steady-state competitive inhibition kinetics; format: biochemical; details: vs pNPP
In short: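 Initial DUSP5 PD velocities were measured across 3–81 mM pNPP and 0–30 μM test compound, in assay buffer with 1 mM DTT. The data were fitted globally to a steady-state competitive inhibition model (equation 5), giving Vmax, Km and Ki ± SE.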

GST-DUSP5 = biological target: T2, GST-DUSP5 (Homo sapiens, UniProt Q16690); experiment: Prestwick drug library pNPP enzyme assay screen; format: biochemical; details: 50 μM drug, 5 mM pNPP
T2 sequence (Q16690 178-319 limits assumed): T1 sequence (Q16690 178-319 limits assumed)

DUSP5 PD [4] = biological target: T1, DUSP5 PD; experiment: DUSP5 phosphatase domain pNPP assay, IC50 from initial velocities; format: biochemical
In short: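 Recombinant DUSP5 phosphatase domain in 100 mM Tris, 100 mM NaCl, 5 mM MgCl2, pH 7.5, without or with 1 mM DTT, using 5 mM pNPP (near Km). Compound was serially diluted and enzyme added from a 25 μM stock. After 0, 30 or 60 min dark incubation, A405 was read every 30 s for 10 min at 25°C. Blank-subtracted slopes were normalised to vehicle controls and fitted to equation 2. Three or four trials of triplicate wells.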

Nephelometry = format: physicochemical; details: assay buffer pH 7.5 without vs with 1 mM DTT
In short: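 Aggregation was tested in 96-well plates using substrate-free assay buffer at pH 7.5, without or with 1 mM DTT. Serially diluted compound was added to give final concentrations of 1–100 μM or 1–300 μM, depending on compound.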

[5] = biological target: T3, GST-DUSP5 (full length DUSP5, pERK substrate) (Homo sapiens, UniProt Q16690); experiment: In vitro ERK dephosphorylation Western blot assay; format: biochemical; details: non-cell based western blot
T3 sequence (Q16690 1-384): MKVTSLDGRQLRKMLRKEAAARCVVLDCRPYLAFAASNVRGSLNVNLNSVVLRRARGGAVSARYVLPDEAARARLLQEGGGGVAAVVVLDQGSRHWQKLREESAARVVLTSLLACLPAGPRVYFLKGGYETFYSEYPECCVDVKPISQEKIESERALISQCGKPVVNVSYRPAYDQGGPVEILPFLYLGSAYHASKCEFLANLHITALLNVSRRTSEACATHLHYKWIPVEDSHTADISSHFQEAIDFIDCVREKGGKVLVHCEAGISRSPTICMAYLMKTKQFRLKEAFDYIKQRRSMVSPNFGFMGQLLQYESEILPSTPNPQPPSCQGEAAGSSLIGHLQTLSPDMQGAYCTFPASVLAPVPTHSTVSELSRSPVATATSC

DUSP5 PD [6] = biological target: T1, DUSP5 PD; experiment: Headspace gas sparging kinetic studies; format: biochemical; details: 1 μM rose bengal, illuminated 15 min
In short: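 Borosilicate tubes held 4 mL assay buffer with 1 μM DUSP5 PD, without or with 1 μM test compound. They were prepared shielded from light, stoppered and kept on ice. Ultrapure air, nitrogen or oxygen was passed through the headspace at 2.5 L/min by needle. Controls: enzyme without compound under room air. After illumination, pNPP hydrolysis was read at 405 nm every 30 s for 10 min at 25°C in 96-well plates, background-subtracted and converted to p-nitrophenolate.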

DUSP5 PD [7] = biological target: T1, DUSP5 PD; experiment: Incandescent bulb kinetic studies, noncompetitive inhibition models; format: biochemical
In short: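 DUSP5 PD (final 1 μM) in 100 mM Tris pH 7.5, 100 mM NaCl, 5 mM MgCl2, 1 mM DTT, precooled to 4°C. Incubated in glass tubes with test compound (1 mM aqueous stock, light-protected), either light-limited or under incandescent illumination. Substrate was 3, 9 or 27 mM pNPP, with pNPP-only background subtraction. Initial velocities came from linear fits of p-nitrophenolate (ε 18,000). Fits were global noncompetitive models: a single Ki (equation 6), or slope Kis and intercept Kii (equation 7).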

DUSP5 PD [8] = biological target: T1, DUSP5 PD; experiment: Binding of rose bengal to DUSP5 PD by UV-Vis spectral titration; details: read-out: Kd for binding to DUSP5; as printed in abstract/highlights
In short: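 Final protein was 0, 1.0, 2.0 and 3.0 μM with 1.08 μM compound, or 0–2.5 μM in 0.5 μM steps with 3.25 or 6.5 μM compound. Absorbance differences were fitted hyperbolically (equation 8) against total protein to obtain Absmax. Fractional absorbance was plotted versus total protein.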

DUSP5 PD [9] = biological target: T1, DUSP5 PD; experiment: LED illumination kinetic studies; format: biochemical; details: 555 nm LED, 30 min, 825 lux
In short: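 Samples of 4 mL containing 1 μM DUSP5 PD and 0, 1, 2 or 3.5 μM test compound were prepared at 20°C under <1 lux. They were then treated for 30 min, illuminated or light-shielded. Aliquots of 190 μL were started with pNPP (final 0, 3, 9, 27 mM), four replicates each, plated under <1 lux. A405 was read every 30 s for 10 min at 25°C. Initial velocities were globally fitted to the noncompetitive models (equations 6, 7).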

[10] = with 1 mM DTT, summary of data sets (Table 2)
[11] = without DTT, summary of data sets (Table 2)
[12] = without DTT, fit of kobs replot to equation 4 (Fig. 5c/6c)

O=C1OC2(c3cc(Br)c(O)cc3Oc3cc(O)c(Br)cc32)c2ccccc21 [2’,7’-dibromofluorescein]
spectral shift upon addition of DUSP5 PD protein (DUSP5 PD [1]; with 1 mM DTT): shifted slightly
spectral shift upon addition of DUSP5 PD protein (DUSP5 PD [1]; without DTT): shifted slightly
Inhibitor mechanism (irreversible inactivation) (DUSP5 PD [2]; with 1 mM DTT): single-step
kinact/KI (DUSP5 PD [2]; [10]): 0.84 ± 0.07 M⁻¹ s⁻¹
Inhibitor mechanism (irreversible inactivation) (DUSP5 PD [2]; without DTT): single-step
kinact/KI (DUSP5 PD [2]; [11]): 2.40 ± 0.48 M⁻¹ s⁻¹

O=C1OC2(c3cc(Cl)c(O)cc3Oc3cc(O)c(Cl)cc32)c2ccccc21 [2’,7’-dichlorofluorescein]
spectral shift upon addition of DUSP5 PD protein (DUSP5 PD [1]; with 1 mM DTT): no spectral differences
spectral shift upon addition of DUSP5 PD protein (DUSP5 PD [1]; without DTT): no spectral differences
Inhibitor mechanism (irreversible inactivation) (DUSP5 PD [2]; with 1 mM DTT): single-step
kinact/KI (DUSP5 PD [2]; [10]): 0.14 ± 0.02 M⁻¹ s⁻¹
Inhibitor mechanism (irreversible inactivation) (DUSP5 PD [2]; without DTT): single-step
kinact/KI (DUSP5 PD [2]; [11]): 0.41 ± 0.06 M⁻¹ s⁻¹

O=C1OC2(c3ccccc31)c1cc(I)c(O)c(I)c1Oc1c2cc(I)c(O)c1I [Erythrosin B, 2’,4’,5’,7’-tetraiodofluorescein]
spectral shift upon addition of DUSP5 PD protein (DUSP5 PD [1]; with 1 mM DTT): not diminished
spectral shift upon addition of DUSP5 PD protein (DUSP5 PD [1]; without DTT): spectrally shifted
fold less effective than merbromin (time-dependent inhibition) (DUSP5 PD [2]; absence of DTT): roughly 10 fold
Inhibitor mechanism (irreversible inactivation) (DUSP5 PD [2]; with 1 mM DTT): single-step
kinact/KI (DUSP5 PD [2]; [10]): 4.13 ± 0.13 M⁻¹ s⁻¹
Inhibitor mechanism (irreversible inactivation) (DUSP5 PD [2]; without DTT): single-step
kinact/KI (DUSP5 PD [2]; [11]): 4.65 ± 0.71 M⁻¹ s⁻¹
steady-state inhibition mechanism (DUSP5 PD [3]): competitive inhibitor

CN1CCC2(C)c3cc(O)ccc3N(C)C12.O=C(O)/C=C/C(=O)O (centres unmarked) [Eseroline fumarate salt]
inhibitory activity with DUSP5 in library screen (GST-DUSP5): showed inhibitory activity

O=C1OC2(c3ccc(O)cc3Oc3cc(O)ccc32)c2ccccc21 [Fluorescein]
spectral shift upon addition of DUSP5 PD protein (DUSP5 PD [1]; with 1 mM DTT): no spectral differences
spectral shift upon addition of DUSP5 PD protein (DUSP5 PD [1]; without DTT): no spectral differences
IC50 (DUSP5 PD [4]): > 300 µM
IC50 (DUSP5 PD [4]; IC50 against DUSP5 PD activity, with 1 mM DTT, 30 min incubation, mean ± SD): > 300 µM
IC50 (DUSP5 PD [4]; IC50 against DUSP5 PD activity, with 1 mM DTT, 60 min incubation, mean ± SD): > 300 µM
IC50 (DUSP5 PD [4]; IC50 against DUSP5 PD activity, without DTT, 30 min incubation, mean ± SD): > 300 µM
IC50 (DUSP5 PD [4]; IC50 against DUSP5 PD activity, without DTT, 60 min incubation, mean ± SD): > 300 µM
inhibition of DUSP5 PD activity (DUSP5 PD [4]; concentrations up to 300 μM): did not inhibit

N[C@@H](Cc1ccc(O)c(O)c1)C(=O)O [Levodopa]
inhibitory activity with DUSP5 in library screen (GST-DUSP5): showed inhibitory activity

CN(C)[C@@H]1C(O)=C(C(=O)NCNCCCC[C@H](N)C(=O)O)C(=O)[C@@]2(O)C(O)=C3C(=O)c4c(O)cccc4[C@@](C)(O)[C@H]3C[C@@H]12 [Lymecycline]
inhibitory activity with DUSP5 in library screen (GST-DUSP5): showed inhibitory activity

O=C([O-])c1ccccc1-c1c2cc(Br)c(=O)cc-2oc2[c]([Hg+])c([O-])c(Br)cc12.[Na+].[Na+].[OH-] [Merbromin, 2’,7’-dibromo-5’-[hydroxy-mercurio]-fluorescein]
effect of DTT addition on compound aggregation (Nephelometry): little effect
rank in secondary assay of pERK dephosphorylation among 8 screen hits [5]: most potent inhibitor
spectral shift upon addition of DUSP5 PD protein (DUSP5 PD [1]; with 1 mM DTT): blunted
spectral shift upon addition of DUSP5 PD protein (DUSP5 PD [1]; without DTT): largest spectral shift
Inhibitor mechanism (irreversible inactivation) (DUSP5 PD [2]; with 1 mM DTT): single-step
kinact/KI (slope of linear fit) (DUSP5 PD [2]; with 1 mM DTT, fit shown in Fig. 5c/6c): 6.0 M⁻¹ s⁻¹
kinact/KI (DUSP5 PD [2]; [10]): 6.22 ± 0.74 M⁻¹ s⁻¹
kinact/KI (slope from the data fit) (DUSP5 PD [2]; with DTT, Fig. 5c): 6.0 M⁻¹
fold decrease of kinact/KI in the presence of DTT (DUSP5 PD [2]; with vs without DTT): 7.6 fold
Inhibitor mechanism (irreversible inactivation) (DUSP5 PD [2]; without DTT): two-step
Ki (DUSP5 PD [2]; [12]): 33 µM
kinact (DUSP5 PD [2]; [12]): 0.0014 s⁻¹
kinact/KI (DUSP5 PD [2]; without DTT, fit shown in Fig. 5c/6c): 42.4 M⁻¹ s⁻¹
kinact/KI (DUSP5 PD [2]; [11]): 47.08 ± 4.66 M⁻¹ s⁻¹
kinact/KI (DUSP5 PD [2]; without DTT, summary of data sets (Table 2), listed as merbromin): 47 M⁻¹ s⁻¹
inhibitory activity with DUSP5 in library screen (GST-DUSP5): showed inhibitory activity

COc1cc(NC(C)CCCN)c2ncccc2c1 (centres unmarked) [Primaquine diphosphate]
inhibitory activity with DUSP5 in library screen (GST-DUSP5): showed inhibitory activity

CC[N+](C)(CC)CCC[n+]1c(-c2ccccc2)c2cc(N)ccc2c2ccc(N)cc21.[I-].[I-] [Propidium iodide]
inhibitory activity with DUSP5 in library screen (GST-DUSP5): showed inhibitory activity

O=C(O)c1c(Cl)c(Cl)c(Cl)c(Cl)c1-c1c2cc(I)c(=O)c(I)c-2oc2c(I)c(O)c(I)cc12 [Rose Bengal, 4,5,6,7-tetrachloro-2’,4’,5’,7’-tetraiodofluorescein]
DUSP5 PD enzyme activity, oxygen-gassed vs other conditions (DUSP5 PD [6]): significantly lower activities
DUSP5 PD enzyme velocity, nitrogen-gassed vs compressed air or oxygen (DUSP5 PD [6]): significantly higher velocities
Kii, intercept inhibition constant (two Ki noncompetitive model, equation 7) (DUSP5 PD [7]; 15 min dark incubation): 2.25 ± 0.10 µM
Kii, intercept inhibition constant (two Ki noncompetitive model, equation 7) (DUSP5 PD [7]; 15 min light exposure): 0.55 ± 0.02 µM
steady-state inhibition mechanism (DUSP5 PD [7]; vs pNPP): noncompetitive inhibitor
Kd (DUSP5 PD [8]): 0.69 µM
Ki of LED-illuminated samples relative to samples incubated in the dark (DUSP5 PD [9]): about half

O.O=C1C(O)=C(O)C(=O)C(O)=C1O [Tetrahydroxy 1,4-quinone monohydrate]
inhibitory activity with DUSP5 in library screen (GST-DUSP5): showed inhibitory activity

Anthracin
inhibitory activity with DUSP5 in library screen (GST-DUSP5): showed inhibitory activity

Cyanocobalamin
inhibitory activity with DUSP5 in library screen (GST-DUSP5): showed inhibitory activity
